Here are results for 21 compounds from ChEMBL document CHEMBL3877328, “Identification of allosteric binding sites for PI3Kα oncogenic mutant specific inhibitor design” (Bioorg Med Chem, 2017).

pIC50: −log10 of the molar value.

Experiment [1] addresses PI3-kinase p110-alpha/p85-alpha (Homo sapiens) (UniProt P27986+P42336). Kind of experiment: Inhibition of wild type PI3K p110alpha/p85alpha niSH2 (unknown origin) expressed in baculovirus infected sf9 cells assessed as reduction in PIP3 formation at 100 uM using PIP2 as substrate after 45 mins by fluorescence polarization assay relative to control. In a few lines:
(§1)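 Wild-type PI3Kα, either full-length or the p110α/niSH2 construct used for crystallography. Protein was co-expressed in Sf9 cells from p110α and p85α (or niSH2) viruses at MOI ratio 3:2, with J-32 in the medium, and harvested at 48 h. Fragments were added from 10% (v/v) DMSO dilutions and screened at 100 μM. Reactions held 10 μM PIP2 and 25 μM ATP, 45 min at room temperature. PIP3 formation was read by fluorescence polarization.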
A general note: Fluorescence polarisation rises when a labelled molecule tumbles more slowly, as on binding a larger partner.

Experiment [2] addresses T1, Phosphatidylinositol 4,5-bisphosphate 3-kinase catalytic subunit alpha isoform (Homo sapiens, UniProt P42336). Kind of experiment: Inhibition of full length PI3Kalpha (unknown origin) assessed as reduction in PIP3 formation at 100 uM using PIP2 as substrate after 45 mins by fluorescence polarization assay relative to control. In a few lines:
as §1

Experiment [3] addresses T1, Phosphatidylinositol 4,5-bisphosphate 3-kinase catalytic subunit alpha isoform. The experiment can be described thus: Inhibition of full length PI3Kalpha (unknown origin) assessed as reduction in PIP3 formation using PIP2 as substrate after 45 mins by fluorescence polarization assay. In a few lines: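 Wild-type full-length p110α/p85α PI3Kα, baculovirus-expressed in Sf9 cells, purified. Fluorescence polarization kit detecting PIP3 formation. Reaction with 10 μM PIP2 and 25 μM ATP, 45 min at room temperature. Fragments diluted in 10% (v/v) DMSO. Single-point screen at 100 μM; IC50 from dose-response curves over increasing fragment concentrations.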

T1 sequence (P42336 whole entry, canonical isoform): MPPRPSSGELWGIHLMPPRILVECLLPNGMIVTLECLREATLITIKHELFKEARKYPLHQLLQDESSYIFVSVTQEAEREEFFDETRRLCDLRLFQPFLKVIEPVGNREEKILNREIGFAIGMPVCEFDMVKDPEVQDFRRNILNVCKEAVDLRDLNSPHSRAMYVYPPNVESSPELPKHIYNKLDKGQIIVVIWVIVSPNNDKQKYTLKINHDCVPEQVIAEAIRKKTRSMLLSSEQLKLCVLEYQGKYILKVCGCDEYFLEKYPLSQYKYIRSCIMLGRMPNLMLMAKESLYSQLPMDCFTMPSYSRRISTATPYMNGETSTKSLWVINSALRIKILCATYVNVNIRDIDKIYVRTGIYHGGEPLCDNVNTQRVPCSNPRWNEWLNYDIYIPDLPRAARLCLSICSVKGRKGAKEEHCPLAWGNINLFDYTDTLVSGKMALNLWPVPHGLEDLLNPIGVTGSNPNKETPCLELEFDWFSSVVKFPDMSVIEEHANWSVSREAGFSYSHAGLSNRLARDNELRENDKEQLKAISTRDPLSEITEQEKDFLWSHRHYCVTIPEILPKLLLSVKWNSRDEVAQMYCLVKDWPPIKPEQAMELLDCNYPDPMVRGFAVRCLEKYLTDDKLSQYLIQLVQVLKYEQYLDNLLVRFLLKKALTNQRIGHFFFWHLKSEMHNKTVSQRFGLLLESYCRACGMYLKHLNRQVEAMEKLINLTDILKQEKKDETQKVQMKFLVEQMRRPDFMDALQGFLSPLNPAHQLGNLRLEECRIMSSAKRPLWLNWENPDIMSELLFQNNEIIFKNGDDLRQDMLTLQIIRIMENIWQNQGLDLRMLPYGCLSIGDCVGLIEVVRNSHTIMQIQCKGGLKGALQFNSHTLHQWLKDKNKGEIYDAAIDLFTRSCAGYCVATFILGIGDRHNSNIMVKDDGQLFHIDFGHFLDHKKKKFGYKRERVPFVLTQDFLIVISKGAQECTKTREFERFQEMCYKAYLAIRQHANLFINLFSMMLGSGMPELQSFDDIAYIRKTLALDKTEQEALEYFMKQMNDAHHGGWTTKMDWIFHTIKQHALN

In the case of `O=C(O)CCc1ccc(O)cc1`, the inhibition in experiment [1] and in experiment [2] was under 25% throughout.

On to `O=c1[nH]c(=O)c2nccnc2[nH]1`, for which the inhibition in experiment [1] and in experiment [2] was under 25% throughout.

Take `Nc1nc2ccccc2[nH]1`: the inhibition in experiment [1] and in experiment [2] was under 25% in each case.

As to `Cc1cc2ccccc2[nH]1`, the inhibition in experiment [1] and in experiment [2] was under 25% throughout.

For the compound `Cc1cc(C)nc(N)c1`, the inhibition in experiment [1] and in experiment [2] was under 25% throughout.

Turning to `Cc1c(N)cccc1N`, in experiment [2], the inhibition (as a rule, how much of the control response was suppressed) was 92%. The pIC50 – broadly, −log10 of the IC50, conventionally taken in molar units – in experiment [3] was 4.70.

On to `Nc1ccc2[nH]c(C(F)(F)F)nc2c1`, for which the inhibition in experiment [1] and in experiment [2] was under 25% in each case.

Regarding `CC1C(=O)CCCC1=O`, the inhibition in experiment [1] and in experiment [2] was under 25% each time.

As to `O=c1[nH]cc(F)c(=O)[nH]1`, the inhibition in experiment [1] and in experiment [2] was under 25% in each case.

Regarding `Cc1ccnc(N)c1[N+](=O)[O-]`, the inhibition in experiment [1] and in experiment [2] was under 25% each time.

Regarding `Oc1ccccc1O` [CATECHOL], the inhibition in experiment [2] is 87%. Besides, the pIC50 in experiment [3] was 4.48.

Consider `OC1CCC(O)CC1` (configuration not stated), for which the inhibition in experiment [1] and in experiment [2] was under 25% in each case.

As to `O=C(O)c1ccccc1O`, the inhibition in experiment [1] and in experiment [2] was under 25% throughout.

Consider `N#Cc1cccc(N)c1`, for which the inhibition in experiment [1] and in experiment [2] was under 25% in each case.

For `Nc1ccc2c(c1)CN=N2`, the inhibition in experiment [1] and in experiment [2] was under 25% in each case.

Take `Cc1cccc(N)n1`: the inhibition in experiment [1] and in experiment [2] was under 25% in each case.

In the case of `COc1ccccc1C(=O)O`, the inhibition in experiment [1] and in experiment [2] was under 25% throughout.

As to `Nc1ccccc1CO`, the inhibition in experiment [1] and in experiment [2] was under 25% throughout.

In the case of `Oc1cccnc1`, the inhibition in experiment [1] and in experiment [2] was under 25% throughout.

As for `CC(C)(C)OC(=O)N1CCC(N)CC1`, the inhibition in experiment [1] and in experiment [2] was under 25% throughout.

On to `NS(=O)(=O)c1ccccc1Cl`, for which the inhibition in experiment [1] and in experiment [2] was under 25% each time.
